Measurements reported in ChEMBL document CHEMBL4028856, “Discovery of Small Molecules Targeting the Synergy of Cardiac Transcription Factors GATA4 and NKX2-5” (J Med Chem, 2017).
One block for each compound: values may come before it. Calls of active or inactive are those of the source. The rule behind the calls is not given here.

Experiments:
[1] = Induction of aggregation of compounds at 100 uM by nephalometric method
[2] = Induction of necrosis in endothelin-1 induced neonatal rat ventricular cardiomyocytes assessed as release of adenylate kinase at 50 uM measured after 24 hrs by bioluminescence assay; type: cell-based; details: cardiac muscle cell
In short: (§1)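 Neonatal rat cardiomyocytes treated 24 h at 50 μM; adenylate kinase released into medium measured by ToxiLight bioluminescence on a luminometer; relative to vehicle, mean ± SD, n = 3.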

[3] = biological target: T1, GATA4/NKX2-5 (Mus musculus) (UniProt Q08369+P42582); assay: Inhibition of mouse GATA4/NKX2-5 transcriptional synergy expressed in African green monkey COS-1 cells at 50 uM measured after 30 hrs by dual luciferase reporter gene assay; type: cell-based
In short: (§2)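 COS-1 cells co-transfected (Fugene 6, DNA:reagent 1:3) with p3xNKE-luc, Renilla pRL-TKd238 control, and pMT2-GATA4, pMT2-NKX2-5, both, or empty pMT2; DNA balanced with pMT2. Compounds added 6 h post-transfection in 0.1% DMSO, medium renewed at 24 h, lysis at 30 h. Dual-luciferase read-out, firefly/Renilla normalized to vehicle; duplicate wells.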

[4] = biological target: T2, GATA4/NKX2-5 (Rattus norvegicus) (UniProt P46152+O35767); assay: Activation of GATA4/NKX2-5 interaction in neonatal rat ventricular cardiomyocytes assessed as increase in basal mRNA level of ANP at 100 uM after 24 hrs by real-time PCR analysis relative to control
In short: (§3)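 Neonatal rat ventricular myocytes (2–4-day-old Sprague-Dawley or Wistar), preplated, seeded on 6-well plates, moved to complete serum-free medium next day and cultured 24 h. Compounds (10–100 μM) added 1 h before 100 nM endothelin-1 or none; ANP and BNP mRNA quantified by RT-PCR at 24 h, normalized to 18S RNA, relative to vehicle; mean ± SD, n = 3–6.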

[5] = biological target: Transcription factor GATA-4 (Mus musculus) (UniProt Q08369); assay: Inhibition of binding of mouse GATA4 to [32P]-double stranded oligonucleotide expressed in African green monkey COS-1 cells at 50 uM preincubated for 10 mins followed by [32P]-double stranded oligonucleotide addition measured after 20 mins by EMSA method; type: cell-based
In short: (§4)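 Nuclear extracts from COS-1 cells transfected with pMT2-GATA4 or pMT2-NKX2-5 (harvested 48 h) preincubated 10 min with 50 μM compound, then 20 min with 32P-labeled GATA4- or NKX2-5-site probe; native 5% PAGE, phosphorimager quantitation; antibody supershift controls; mean ± SD, n = 3–5.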

[6] = biological target: Fibroblast growth factor receptor 3 (Homo sapiens) (UniProt P22607); assay: Inhibiton of human FGFR3 at 30 uM
In short: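 48-kinase profiling panel; compounds tested at 30 μM in duplicate.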

GATA4/NKX2-5 = GATA4/NKX2-5 (Mus musculus, UniProt P42582+Q08369); assay: Inhibition of mouse GATA4/NKX2-5 transcriptional synergy expressed in African green monkey COS-1 cells measured after 30 hrs by dual luciferase reporter gene assay; type: cell-based; in short: as §2
[7] = Induction of apoptosis in endothelin-1 induced neonatal rat ventricular cardiomyocytes at 50 uM measured after 24 hrs by TUNEL assay; type: cell-based; details: cardiac muscle cell
In short: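 Neonatal rat cardiomyocytes on 8-well chamber slides treated 24 h at 50 μM; apoptotic cells detected by TUNEL with peroxidase in situ kit.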

[8] = biological target: Homeobox protein Nkx-2.5 (Rattus norvegicus) (UniProt O35767); assay: Inhibition of binding of NKX2-5 to [32P]-double stranded oligonucleotide in neonatal rat ventricular cardiomyocytes at 50 uM measured after 24 hrs by EMSA method
In short: (§5)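 Neonatal rat cardiomyocytes treated 24 h with 50 μM; nuclear extracts incubated 20 min with [α-32P]dCTP Klenow-labeled GATA4- or NKX2-5-site oligonucleotide in HEPES/NaCl/KCl/MgCl2 buffer with poly(dI-dC); 5% native PAGE, phosphorimager; supershift with anti-GATA4/NKX2-5; relative to vehicle, mean ± SD, n = 3–5.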

[9] = Induction of aggregation of compound at 3 to 30 uM by nephalometric method
[10] = biological target: T2, GATA4/NKX2-5 (Rattus norvegicus); assay: Activation of GATA4/NKX2-5 interaction in neonatal rat ventricular cardiomyocytes assessed as increase in basal mRNA level of BNP at 100 uM after 24 hrs by real-time PCR analysis relative to control; in short: as §3
[11] = Induction of necrosis in neonatal rat ventricular cardiomyocytes assessed as release of adenylate kinase at 50 uM measured after 24 hrs by bioluminescence assay; type: cell-based; details: cardiac muscle cell; in short: as §1
[12] = biological target: Transcription factor GATA-4 (Rattus norvegicus) (UniProt P46152); assay: Inhibition of binding of GATA4 to [32P]-double stranded oligonucleotide in neonatal rat ventricular cardiomyocytes at 50 uM measured after 24 hrs by EMSA method; in short: as §5
[13] = biological target: Transcription factor GATA-4 (Mus musculus) (UniProt Q08369); assay: Inhibition of mouse GATA4-driven transactivation of luciferase reporter construct containing BNP minimal promoter with tandem GATA-site on -90 bp expressed in African green monkey COS-1 cells after 30 hrs by luminometer; type: cell-based
In short: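 COS-1 cells co-transfected with firefly luciferase driven by BNP minimal or −90 bp BNP promoter, Renilla pRL-TKd238, and pMT2-GATA4 or empty pMT2. Compounds added 6 h post-transfection in 0.1% DMSO, refreshed with medium at 24 h; lysis at 30 h; dual-luciferase, firefly/Renilla normalized to vehicle; triplicate wells.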

[14] = biological target: Homeobox protein Nkx-2.5 (Mus musculus) (UniProt P42582); assay: Inhibition of binding of mouse NKX2-5 to [32P]-double stranded oligonucleotide expressed in African green monkey COS-1 cells at 50 uM preincubated for 10 mins followed by [32P]-double stranded oligonucleotide addition measured after 20 mins by EMSA method; type: cell-based; in short: as §4
[15] = biological target: T1, GATA4/NKX2-5 (Mus musculus); details: 10 uM
[16] = biological target: T1, GATA4/NKX2-5 (Mus musculus); assay: Activation of mouse GATA4/NKX2-5 transcriptional synergy expressed in African green monkey COS-1 cells measured after 30 hrs by dual luciferase reporter gene assay; type: cell-based; in short: as §2
[17] = Induction of aggregation of compound at 30 uM by nephalometric method
[18] = biological target: T2, GATA4/NKX2-5 (Rattus norvegicus); assay: Activation of GATA4/NKX2-5 interaction in neonatal rat ventricular cardiomyocytes assessed as increase in endothelin-1 induced mRNA level of BNP at 20 uM preincubated for 1 hr followed by endothelin-1 addition measured after 23 hrs by real-time PCR analysis relative to control; in short: as §3
[19] = biological target: T1, GATA4/NKX2-5 (Mus musculus); assay: Activation of mouse GATA4/NKX2-5 transcriptional synergy expressed in African green monkey COS-1 cells at 10 uM measured after 30 hrs by dual luciferase reporter gene assay; type: cell-based; in short: as §2
[20] = biological target: T2, GATA4/NKX2-5 (Rattus norvegicus); assay: Activation of GATA4/NKX2-5 interaction in neonatal rat ventricular cardiomyocytes assessed as increase in basal mRNA level of ANP at 20 uM after 24 hrs by real-time PCR analysis relative to control; in short: as §3
[21] = biological target: T2, GATA4/NKX2-5 (Rattus norvegicus); assay: Activation of GATA4/NKX2-5 interaction in neonatal rat ventricular cardiomyocytes assessed as increase in basal mRNA level of BNP at 20 uM after 24 hrs by real-time PCR analysis relative to control; in short: as §3
[22] = Drug level in embryoid body differentiation medium treated with N-[4-(Diethylamino)phenyl]-5-methyl-3-phenylisoxazole-4-carboxamide at 3 to 5 uM measured after 10 days by HPLC/MS method
In short: (§6)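 Mouse embryonic stem cells exposed 5 and 10 days to 3 or 5 μM, with DMSO and EB differentiation medium blanks. Medium extracted with chloroform; cells pelleted, saline-washed twice, sonicated in chloroform. UPLC-ESI(+)-QTOF/MS, BEH C18, 0.1% formic acid water/acetonitrile gradient 7–80% B over 5 min, 0.6 mL/min, 40 °C.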

[23] = Drug level in mouse embryonic stem cells treated with N-[4-(Diethylamino)phenyl]-5-methyl-3-phenylisoxazole-4-carboxamide at 3 to 5 uM measured after 10 days by HPLC/MS method; type: ADME, cell-based; details: embryonic stem cell, 240 h; in short: as §6

Transcription factor GATA-4 (Mus musculus), sequence (Q08369 whole entry): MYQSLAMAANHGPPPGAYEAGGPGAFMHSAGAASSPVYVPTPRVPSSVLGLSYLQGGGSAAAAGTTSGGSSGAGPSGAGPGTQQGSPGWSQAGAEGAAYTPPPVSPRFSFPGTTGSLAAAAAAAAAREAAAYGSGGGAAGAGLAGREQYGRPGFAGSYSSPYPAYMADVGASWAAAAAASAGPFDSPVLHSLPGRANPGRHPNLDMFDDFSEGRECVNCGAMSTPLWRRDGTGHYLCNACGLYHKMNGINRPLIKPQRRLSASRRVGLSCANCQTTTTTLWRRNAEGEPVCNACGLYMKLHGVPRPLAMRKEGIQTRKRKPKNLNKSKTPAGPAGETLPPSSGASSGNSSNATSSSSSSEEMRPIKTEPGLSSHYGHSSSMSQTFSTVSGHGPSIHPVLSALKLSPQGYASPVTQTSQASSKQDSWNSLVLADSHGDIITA
GATA4/NKX2-5, sequence (Q08369 whole entry): as above
GATA4/NKX2-5, sequence (P42582 whole entry): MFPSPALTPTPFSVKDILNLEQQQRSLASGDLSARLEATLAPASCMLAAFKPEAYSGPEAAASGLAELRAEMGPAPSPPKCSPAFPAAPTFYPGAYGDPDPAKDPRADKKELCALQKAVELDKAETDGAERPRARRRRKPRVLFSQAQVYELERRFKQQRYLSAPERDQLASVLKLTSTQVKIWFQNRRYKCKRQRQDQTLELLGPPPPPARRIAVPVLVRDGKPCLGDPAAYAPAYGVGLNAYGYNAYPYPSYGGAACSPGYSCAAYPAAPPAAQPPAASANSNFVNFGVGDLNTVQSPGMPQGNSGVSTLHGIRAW
Homeobox protein Nkx-2.5 (Mus musculus), sequence (P42582 whole entry): as above
Fibroblast growth factor receptor 3 (Homo sapiens), sequence (P22607 23-806 limits assumed): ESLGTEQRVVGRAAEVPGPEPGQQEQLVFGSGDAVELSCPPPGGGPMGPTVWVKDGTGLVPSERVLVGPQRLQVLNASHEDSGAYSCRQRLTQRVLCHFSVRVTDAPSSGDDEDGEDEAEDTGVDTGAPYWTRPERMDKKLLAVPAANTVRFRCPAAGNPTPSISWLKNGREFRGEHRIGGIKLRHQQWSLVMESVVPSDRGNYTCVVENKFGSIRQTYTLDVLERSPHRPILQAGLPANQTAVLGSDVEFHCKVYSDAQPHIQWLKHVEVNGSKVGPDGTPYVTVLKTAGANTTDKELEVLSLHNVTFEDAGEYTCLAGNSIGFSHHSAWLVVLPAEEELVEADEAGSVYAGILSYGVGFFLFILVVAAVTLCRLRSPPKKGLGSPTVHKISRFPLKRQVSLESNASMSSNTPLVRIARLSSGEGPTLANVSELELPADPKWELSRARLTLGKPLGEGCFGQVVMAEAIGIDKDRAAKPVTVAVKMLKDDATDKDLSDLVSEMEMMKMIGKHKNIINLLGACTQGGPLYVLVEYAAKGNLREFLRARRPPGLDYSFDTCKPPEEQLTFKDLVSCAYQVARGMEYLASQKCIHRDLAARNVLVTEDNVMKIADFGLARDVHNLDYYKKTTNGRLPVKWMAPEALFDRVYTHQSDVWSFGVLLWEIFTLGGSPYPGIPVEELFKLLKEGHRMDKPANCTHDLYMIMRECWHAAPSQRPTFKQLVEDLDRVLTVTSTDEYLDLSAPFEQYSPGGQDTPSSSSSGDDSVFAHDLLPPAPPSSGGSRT
Homeobox protein Nkx-2.5 (Rattus norvegicus), sequence (O35767 whole entry): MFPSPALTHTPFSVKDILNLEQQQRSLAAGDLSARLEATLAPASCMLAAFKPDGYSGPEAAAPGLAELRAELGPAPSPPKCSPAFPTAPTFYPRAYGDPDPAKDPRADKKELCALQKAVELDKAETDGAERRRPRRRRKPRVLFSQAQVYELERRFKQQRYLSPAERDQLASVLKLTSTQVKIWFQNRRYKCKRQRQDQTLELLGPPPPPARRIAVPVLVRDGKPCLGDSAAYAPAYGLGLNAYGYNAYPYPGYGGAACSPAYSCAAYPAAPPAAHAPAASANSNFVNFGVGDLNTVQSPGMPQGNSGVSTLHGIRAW
Transcription factor GATA-4 (Rattus norvegicus), sequence (P46152 whole entry): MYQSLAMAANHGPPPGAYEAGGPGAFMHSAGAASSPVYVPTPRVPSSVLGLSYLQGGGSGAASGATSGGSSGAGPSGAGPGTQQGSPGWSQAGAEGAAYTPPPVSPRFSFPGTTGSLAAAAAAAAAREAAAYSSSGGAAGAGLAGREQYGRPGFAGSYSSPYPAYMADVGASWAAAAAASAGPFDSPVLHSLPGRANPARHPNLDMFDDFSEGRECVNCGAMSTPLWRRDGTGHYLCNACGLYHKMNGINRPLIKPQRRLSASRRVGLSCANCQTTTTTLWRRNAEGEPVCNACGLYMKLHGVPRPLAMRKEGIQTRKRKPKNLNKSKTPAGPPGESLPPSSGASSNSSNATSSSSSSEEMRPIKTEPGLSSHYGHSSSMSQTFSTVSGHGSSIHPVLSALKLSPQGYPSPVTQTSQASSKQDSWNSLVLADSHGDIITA

inhibition [3]: Active | fold change (FC) [4]: 8.6 | inhibition [5]: inactive | inhibition [6]: 55% | IC50 (GATA4/NKX2-5): 10 µM | inhibition [8]: 29% | fold change (FC) [10]: 4.9 | inhibition [12]: 37% | inhibition [13]: Active | inhibition [14]: Active
Structure (SMILES): CCCOc1ccc(/C=N/n2c(S)nnc2-c2ccncc2)cc1
Activity [1]: Active | Activity [2]: Non-Toxic | Activity [7]: Non-Toxic | Activity [9]: inactive | Activity [11]: Non-Toxic

inhibition [15]: Active | inhibition [5]: Active | IC50 (GATA4/NKX2-5): 5 µM | inhibition [14]: inactive
Structure (SMILES): CC(C)COC(=O)c1ccc(NC(=O)c2ccncc2)cc1

Ka [16]: 7 µM | fold change (FC) [18]: 2.1 | Activity [19]: Active | fold change (FC) [20]: 4.6 | fold change (FC) [21]: 6.4
Structure (SMILES): Cc1onc(-c2ccccc2)c1C(=O)N(C1=NC(C)CS1)c1ccc(Cl)cc1 (configuration not stated)
Activity [1]: Active | Activity [2]: Non-Toxic | Activity [17]: Active | Activity [7]: Non-Toxic | Activity [11]: Non-Toxic

IC50 (GATA4/NKX2-5): > 50 µM | Drug metabolism [23]: Metabolite_Detected
Structure (SMILES): CCNc1ccc(NC(=O)c2c(-c3ccccc3)noc2C)cc1
Drug metabolism [22]: Metabolite detected
